Compounds with a hit are over-represented: about 1.9% of the library has one in this group of screens.
PGC1a acetyl inh = inhibitors of PGC1a acetylation signal, primary screen, cell-based, U2OS, AlphaScreen, inhibitor mode; AlphaScreen anti-acetyl-lysine; with virally co-expressed GCN5 acetyltransferase; inhibition, % at 15.6 µM; hit rate 0.17% among 350,000; AID 651687, 2012;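 active means every replicate shows inhibition of at least 40%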
DENV2 CPE = inhibitors of DENV2 cytopathic effect, primary screen, cell-based, plate reader, single concentration; CPE inhibition, % at 9.99 µM; hit rate 1.7% among 350,000; DENV2-infected cells, cytopathic effect rescue; in the data active means CPE inhibition above about 20%, passing the limit was not always enough; tested in BHK-21 cells
Xi reactivation = activators of inactive X chromosome reactivation, primary screen, imaging, XiGFP fibroblasts, GFP high-content imaging, set 2; hit rate 0.055% among 360,000; activation, % at 7.58 µM; XiGFP mouse fibroblasts, % GFP-positive cells imaging, 3 d; cells co-treated with 5-aza-dC sensitizer; scaled so ellipticine positive control = 100%;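 active means mean normalized replicate activation at least 10% and every replicate at or above 10%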
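Material: XiGFP fibroblasts, SV40-immortalized; Buffer or medium: DMEM containing 5-aza-dC; Compound dosing: single point; Times: 3 days compound exposure.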
CFTR F508del cor = F508del CFTR correction, initial screen, CFBE line, single point. hit rate 0.36% among 350,000. activity (quench increase), % at 7.58 µM. CFBE cells, YFP halide quenching; stimulated with forskolin plus potentiator P3; % fluorescence drop versus neutral controls;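 active means mean added fluorescence quench of at least 8% versus neutral control, with both replicates also reaching 8%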;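 further: cells transiently co-express mutant CFTR-F508del with the halide-sensitive YFP; corrector assay measuring rescue of mutant channel to the surface after 24 h compound exposure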
FN deposition inh = inhibitors of fibronectin matrix deposition, primary screen, AH1F cells, Alexa488-fibronectin fluorescence, plate reader. AH1F fibroblasts, overnight. inhibition, % at 12.6 µM. hit rate 0.086% among 350,000;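 active means mean inhibition across replicates of 30% or more, regardless of how many single replicates reach that level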
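material = AH1F fibroblast monolayer depositing Alexa488-labelled fibronectin into matrix | amount = 10000 AH1F cells/well | buffer or medium = DMEM plus 2% serum, read in PBS | incubation = 1 h cell adhesion before compound, then overnight fibronectin incubation | detection = fluorescence at 485 nm excitation, 525 nm emission | evaluation = percent inhibition as loss of matrix-bound fibronectin fluorescence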
Cneo AK release = Cryptococcus neoformans cell lysis inducers, primary screen, AK release luminescence, single concentration; hit rate 0.2% among 360,000; AID 651654, 2012; lysis activity, % at 15 µM; C. neoformans lysis, adenylate kinase release luminescence, 4 h; normalised: neutral wells 0, clomiphene wells 100;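 active means mean lysis activity across replicates of at least 80%, whatever share of replicates individually reach that level; inactive means mean lysis activity below 80%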
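Test system: log-phase Cryptococcus neoformans yeast cells. Input: 5 × 10^6 yeast cells/mL. Medium: fresh YPD growth medium. Doses: single dose. Incubation: static 4 h at 37 °C with compound, 1 h detection. Measured by: luminescent adenylate kinase detection reagent. Read-out: signal increase indicating cell lysis. Benchmarks: Clomiphene.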
A number is an active result; n = inactive; u = inconclusive; x = no result given.

SMILES	PGC1a acetyl inh	DENV2 CPE	Xi reactivation	CFTR F508del cor	FN deposition inh	Cneo AK release
COc1ccc(C[C@H]2CCc3cnnn3COC[C@H](C(C)C)NC2=O)cc1	x	x	n	x	n	n
Nc1[nH]c2cc([N+](=O)[O-])ccc2c1-c1ccccn1	x	n	100.4	n	n	n
O=C(c1ccccn1)N1CC2(C1)[C@@H](c1ccccc1)[C@@H](CO)N2C(=O)C1CCCC1	n	n	n	n	n	x
OC[C@@H]1[C@@H](c2ccccc2)C2(CN(Cc3nccs3)C2)N1Cc1cccnc1	n	84.4	n	n	x	x
Cc1ccc(-c2ccc3c(c2)O[C@@H](CN(C)Cc2ccccn2)[C@@H](C)CN([C@@H](C)CO)S3(=O)=O)cc1	n	n	n	n	x	n
C=CCNc1nc(C(=O)OCC(=O)Nc2ccccc2C(F)(F)F)cs1	x	n	n	n	n	n
COc1ccc(NC(=O)N(C)C[C@@H]2Oc3ccc(NC(=O)Cc4ccccc4)cc3C(=O)N([C@H](C)CO)C[C@H]2C)cc1	n	n	n	n	x	n
Nc1ncc([N+](=O)[O-])c(N2CCCCCC2)n1	53	n	n	n	n	n
C[C@@H]1CN([C@@H](C)CO)C(=O)c2cc(-c3cccnc3)cnc2O[C@@H]1CN(C)C(=O)c1ccccc1F	n	46	n	n	x	n
CN(C)C(=O)c1ccc(-c2ccc3c(c2)[C@H]2[C@H](CCN2C(=O)c2ccccn2)[C@H](CO)N3)cc1	n	26.0	n	n	n	n
C[C@H]1CN([C@@H](C)CO)C(=O)Cc2cc(NC(=O)C3CCCCC3)ccc2O[C@@H]1CN(C)Cc1ccc(C(F)(F)F)cc1	n	39	n	n	n	n
CC=Cc1ccc2n(c1=O)C[C@H]1[C@H](CO)[C@@H](C(=O)NCc3ccc4c(c3)OCO4)[C@@H]2N1C(=O)C1CC1 (mixture of isomers)	n	n	n	n	x	104.2
C[C@H]1CN([C@@H](C)CO)C(=O)c2cccc(NS(=O)(=O)c3ccccc3)c2O[C@@H]1CN(C)Cc1ccc(C(=O)O)cc1	n	30.9	n	n	n	n
CO[C@@H]1CN(C)C(=O)c2ccc(NC(=O)Nc3ccc(C(F)(F)F)cc3)cc2OC[C@@H](C)NC[C@@H]1C	n	n	n	n	n	x
O=C(C[C@H]1CC[C@@H]2[C@H](COC[C@@H](O)CN2Cc2ccc3c(c2)OCO3)O1)N1CCOCC1	n	n	n	n	n	n
O=C1c2ccccc2C(=O)c2c1cccc2N(CCO)CCO	n	n	n	13.0	n	n
C[C@H](CO)N1C[C@H](C)[C@@H](CN(C)Cc2ccccc2C(F)(F)F)OCc2ccccc2-c2ccccc2C1=O	n	n	x	n	x	x
CCCc1ccc(C(O)c2ncc(-c3cccc(F)c3)[nH]2)cc1 (configuration not stated)	43	n	n	n	n	n
O=C(NCc1cccnc1)C(=O)NCC(c1ccco1)N1CCN(c2ccccc2)CC1 (configuration not stated)	n	21.0	n	n	n	n
COc1cccc(CNC(=O)CCc2nnc3ccc(NCCCN4CCCC4=O)nn23)c1	n	n	n	n	30.0	n
CCc1ccccc1N(C)S(=O)(=O)c1ccc(-c2cc(C)no2)s1	n	n	n	8.2	n	n
C/C(=N\Nc1ncnc2sc(C)c(C)c12)c1ccccn1	x	n	84.8	21.4	n	n
O=C(CSc1nc2ccccc2c(=O)n1-c1ccccc1F)NC1CC1	x	22	n	x	n	n
CC(C)NC(=O)N[C@H]1CC[C@H](CC(=O)NC2Cc3ccccc3C2)O[C@@H]1CO	n	n	n	n	n	n
C[C@H]1CN([C@@H](C)CO)S(=O)(=O)c2ccc(/C=C/c3ccccc3)cc2O[C@@H]1CN(C)C(=O)Nc1ccc(F)cc1	n	n	n	10.0	n	n
SMILES	PGC1a acetyl inh	DENV2 CPE	Xi reactivation	CFTR F508del cor	FN deposition inh	Cneo AK release
CC(C)C[C@@H]1O[C@H](CCc2ccccc2)CC2=C1C(=O)OC(C)(C)O2	x	n	n	n	x	x
O=C([C@@H]1[C@@H](CO)[C@@H]2Cn3c(ccc(-c4ccncc4)c3=O)[C@@H]2N1CCC(F)(F)F)N1CCCCC1	n	n	n	n	x	n
CCCNC(=O)C[C@H]1CC[C@H]2[C@H](COc3ccc(NC(=O)c4cccc(OC)c4)cc3C(=O)N2C)O1	n	n	n	n	n	n
C[C@@H]1CN([C@H](C)CO)C(=O)c2cc(-c3cccnc3)cnc2O[C@H]1CN(C)C(=O)Nc1ccc(C(F)(F)F)cc1	n	n	n	n	n	n
O=C1c2cccc3c([N+](=O)[O-])ccc(c23)C(=O)N1c1ccc(Cl)cn1	n	x	x	x	n	n
C[C@@H]1CN([C@@H](C)CO)S(=O)(=O)c2ccc(-c3ccccc3)cc2O[C@@H]1CN(C)Cc1ccccn1	n	n	n	n	n	n
C[C@@H]1CCCCO[C@@H](CN(C)Cc2ccc(C(=O)O)cc2)[C@H](C)CN([C@H](C)CO)C(=O)c2cc(NC(=O)c3ccccc3)ccc2O1	n	78.7	n	n	n	n
CCN(c1ccccc1)S(=O)(=O)c1ccc(OC)c(NC(=O)C2CCC2)c1	n	67.5	n	n	n	n
COc1cccc(CNC(=O)C[C@H]2CC[C@@H]3[C@H](COc4ccc(NC(C)=O)cc4C(=O)N3C)O2)c1	n	n	n	n	n	n
C[C@@H]1CN([C@@H](C)CO)C(=O)c2cc(C#C[C@@H](C)O)cnc2O[C@@H]1CN(C)C(=O)CN1CCOCC1	n	n	n	n	x	n
O=C(NN1C(=O)NC2(CCCCC2)C1=O)c1ccc(Cl)c(Cl)c1	n	u	n	n	n	n
Cc1ccccc1S(=O)(=O)NCC[C@H]1CC[C@H](NC(=O)C2CCOCC2)[C@@H](CO)O1	n	n	n	n	x	n
Cc1noc(C)c1NC(=O)Nc1ccc2c(c1)C(=O)N([C@H](C)CO)C[C@@H](C)[C@H](CN(C)S(=O)(=O)c1ccc(F)cc1)O2	n	86.4	n	n	n	n
C/C=C(/C)C(=O)O[C@@H]1[C@H](OC(=O)C=C(C)C)c2c(ccc3ccc(=O)oc23)OC1(C)C	n	x	n	n	n	n
C/C=C/c1ccc2c(c1)O[C@@H](CN(C)C(=O)Nc1cccc(F)c1)[C@H](C)CN([C@H](C)CO)S2(=O)=O	n	n	n	8.5	x	n
O=C1c2cccc3c([N+](=O)[O-])ccc(c23)C(=O)N1c1ccccn1	u	x	x	x	n	n

High-throughput results (PubChem BioAssay)
